For 39 compounds, IC50, NS and Reduction results are on record in ChEMBL document CHEMBL1134325, “Diaminoindanes as microsomal triglyceride transfer protein inhibitors” (J Med Chem, 2001).

Test [1] deals with T1, Microsomal triglyceride transfer protein large subunit (Homo sapiens, UniProt P55157).
T1 sequence (P55157 whole entry): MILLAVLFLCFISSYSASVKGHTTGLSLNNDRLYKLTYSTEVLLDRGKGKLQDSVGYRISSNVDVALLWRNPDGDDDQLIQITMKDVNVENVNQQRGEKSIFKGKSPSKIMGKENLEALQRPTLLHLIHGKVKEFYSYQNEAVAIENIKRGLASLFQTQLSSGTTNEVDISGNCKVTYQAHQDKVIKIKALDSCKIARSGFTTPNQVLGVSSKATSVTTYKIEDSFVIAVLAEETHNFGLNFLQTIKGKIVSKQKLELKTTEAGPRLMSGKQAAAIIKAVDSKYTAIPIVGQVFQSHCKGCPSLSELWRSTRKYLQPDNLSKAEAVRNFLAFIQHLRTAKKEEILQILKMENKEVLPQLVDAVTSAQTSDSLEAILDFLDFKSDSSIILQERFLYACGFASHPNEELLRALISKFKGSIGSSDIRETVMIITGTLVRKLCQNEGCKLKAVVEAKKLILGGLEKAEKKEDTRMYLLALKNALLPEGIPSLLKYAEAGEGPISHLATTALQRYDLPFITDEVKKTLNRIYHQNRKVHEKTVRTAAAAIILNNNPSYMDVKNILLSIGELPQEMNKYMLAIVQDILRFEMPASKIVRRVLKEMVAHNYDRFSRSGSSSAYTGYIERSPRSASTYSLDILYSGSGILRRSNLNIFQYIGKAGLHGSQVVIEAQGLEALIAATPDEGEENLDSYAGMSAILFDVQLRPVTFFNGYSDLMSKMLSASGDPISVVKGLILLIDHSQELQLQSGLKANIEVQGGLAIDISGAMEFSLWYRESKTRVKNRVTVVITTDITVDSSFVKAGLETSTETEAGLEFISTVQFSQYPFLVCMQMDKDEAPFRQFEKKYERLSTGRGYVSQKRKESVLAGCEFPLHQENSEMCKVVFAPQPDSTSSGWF
Nature of the test: In vitro inhibitory activity against MTP using MTP transfer assay.

Test [2] has as its system Rattus norvegicus. Put plainly: Inhibition of total cholesterol in normolipidemic rats after 24 hr of 50 mg/kg oral dosing; no significant change. It counts as functional, organism-based. Further details: dose 50 mg/kg. An outline of the steps: (§1)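 Overnight-fasted normolipidemic rats received a single oral dose in cornstarch vehicle. Blood was drawn at 2, 6 and 24 h post-dose and assayed for triglycerides and total cholesterol, with free access to food after the 6 h sample. Value is mean percent inhibition versus a separate vehicle-treated group, unpaired t test p < 0.05, NS = no significant change, N = 6.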

Test [3] deals with Rattus norvegicus. Nature of the test: Inhibition of plasma triglycerides in normolipidemic rats after 2 hr of 50 mg/kg oral dosing. It is filed as functional. The gist of the method:
as §1

In test [4] the test system is Rattus norvegicus. Put plainly: Inhibition of plasma triglycerides in normolipidemic rats after 6 hr of 50 mg/kg oral dosing. It is filed as functional. An outline of the steps: as §1
Test [5] deals with Rattus norvegicus. Nature of the test: Inhibition of total cholesterol in normolipidemic rats after 2 hr of 50 mg/kg oral dosing. It counts as functional. An outline of the steps:
as §1

Test [6] relates to Rattus norvegicus. Put plainly: Inhibition of total cholesterol in normolipidemic rats after 6 hr of 50 mg/kg oral dosing. It is filed as functional. The gist of the method: as §1
In test [7] the test system is Rattus norvegicus. Nature of the test: Inhibition of plasma triglycerides in normolipidemic rats after 24 h of 50 mg/kg oral dosing; no significant change. It counts as functional, organism-based. The arrangement: dose 50 mg/kg. The gist of the method: as §1
Test [8] relates to Rattus norvegicus. Nature of the test: Inhibition of plasma triglycerides in normolipidemic rats after 24 hr of 50 mg/kg oral dosing. It is filed as functional. An outline of the steps:
as §1

In test [9] the test system is Rattus norvegicus. Nature of the test: Inhibition of total cholesterol in normolipidemic rats after 24 hr of 50 mg/kg oral dosing. It is filed as functional. The gist of the method:
as §1

Test [10] relates to Rattus norvegicus. Put plainly: Inhibition of total cholesterol in normolipidemic rats after 6 h of […] mg/kg oral dosing; no significant change. It counts as functional, organism-based. Further details: dose 50 mg/kg.
For test [11], the system named is Rattus norvegicus. Put plainly: Inhibition of plasma triglycerides in normolipidemic rats after 6 h of […] mg/kg oral dosing; no significant change. It counts as functional, organism-based. Further details: dose 50 mg/kg.

One may read the IC50 as the point on the concentration scale where inhibition reaches its midpoint. A low value points to inhibition by little substance. Turning to `Cc1cccc(C(=O)Nc2ccc3c(c2)CC(NS(=O)(=O)c2ccccc2)C3)c1-c1ccc(Cl)cc1` (stereo not drawn), in test [1], 100 nM corresponded to half-maximal inhibition (IC50).
In test [1], `COC(=O)N[C@H]1Cc2ccc(NC(=O)c3ccccc3-c3ccc(C(F)(F)F)cc3)cc2C1` yielded an IC50 of 68 nM. Moreover, the NS entry in test [2] and in [7] was “no significant change” each time. The Reduction in [3] is 69%; in test [4] it was 74%; in test [5] it was 20%; in [6], 39%.
In test [1], `Cc1cc(C)c(-c2ccc(C(F)(F)F)cc2)c(C(=O)Nc2ccc3c(c2)C[C@H](NS(=O)(=O)c2cccs2)C3)c1` had an IC50 of 20 nM. The Reduction in test [3] is on record as 77%; in [8] it was 46%; in [4] it was 48%; in test [5], 21%; in test [6], 34%; in [9] it was 47%.
For the compound `COC(=O)N[C@@H]1Cc2ccc(NC(=O)c3cc(C)cc(C)c3-c3ccc(C(F)(F)F)cc3)cc2C1`, in [1], it took 90 nM to reach half-maximal inhibition (IC50).
In turn, `COC(=O)NCC1Cc2ccc(NC(=O)c3cccc(C)c3-c3ccc(Cl)cc3)cc2C1` (stereo not drawn) came in with an IC50 in [1] of 100 nM.
Turning to `Cc1cccc(C(=O)Nc2ccc3c(c2)CCC(NS(C)(=O)=O)CC3)c1-c1ccc(C(F)(F)F)cc1` (stereo not drawn), in test [1], the half-maximal inhibitory concentration (IC50) is 80 nM. In addition, the Reduction was found to be 81% in [3]; 53% in [4]; 29% in [5]; 41% in test [6]; 17% in [9]. Also, in [7], the NS entry was “no significant change”.
The compound `CC(=O)NC1Cc2ccc(NC(=O)c3ccccc3-c3ccc(C(F)(F)F)cc3)cc2C1` (stereo not drawn) came in with an IC50 in test [1] of 80 nM.
The same measure, in the same setting: next, `COC(=O)N[C@H]1Cc2ccc(NC(=O)c3cc(C)cc(C)c3-c3ccc(C(F)(F)F)cc3)cc2C1`: 70 nM; `Cc1ccc(-c2c(C)cccc2C(=O)Nc2ccc3c(c2)CC(NS(=O)(=O)c2ccccc2)C3)cc1` (stereo not drawn): 93 nM; `Cc1cccc(C(=O)Nc2ccc3c(c2)CC(NS(=O)(=O)c2ccccc2)C3)c1-c1ccc(C#N)cc1` (stereo not drawn): 120 nM.
The same measure, in the same setting: next, `O=C(Nc1ccc2c(c1)CC(NCc1ccccc1)C2)c1ccccc1-c1ccc(C(F)(F)F)cc1` (stereo not drawn): 4800 nM; `Cc1cccc(C(=O)Nc2ccc3c(c2)CC(NS(C)(=O)=O)C3)c1-c1ccc(F)cc1` (stereo not drawn): 170 nM.
Still for that read-out and setting: under `CN(C)C(=O)NC1Cc2ccc(NC(=O)c3ccccc3-c3ccc(C(F)(F)F)cc3)cc2C1` (stereo not drawn) stands 80 nM.
The compound `Cc1cccc(C(=O)Nc2ccc3c(c2)CC(NS(=O)(=O)c2cccs2)C3)c1-c1ccc(F)cc1` (stereo not drawn) returned an IC50 in test [1] of 50 nM.
On the same count and under the same terms, next, `Cc1cccc(C(=O)Nc2ccc3c(c2)CC(CNS(C)(=O)=O)C3)c1-c1ccc(C(F)(F)F)cc1` (stereo not drawn): 150 nM.
Still for that read-out and setting: next, `COC(=O)N[C@@H]1Cc2ccc(NC(=O)c3ccccc3-c3ccc(C(F)(F)F)cc3)cc2C1`: 110 nM.
As for `Cc1cccc(C(=O)Nc2ccc3c(c2)C[C@@H](NS(C)(=O)=O)C3)c1-c1ccc(C(F)(F)F)cc1`, in test [1], half-maximal inhibition (IC50) required 204 nM. For the same compound, the NS entry in test [2] and in test [7] was “no significant change” throughout. Further, the Reduction in test [3] is given as 33%; in test [4], 33%; in test [5], 12%; in test [6] it was 15%.
Take `Cc1cccc(C(=O)Nc2ccc3c(c2)CC(CNS(C)(=O)=O)C3)c1-c1ccc(Cl)cc1` (stereo not drawn): 500 nM corresponded to half-maximal inhibition in test [1] (IC50).
The same measure, in the same setting: under `Cc1cccc(C(=O)Nc2ccc3c(c2)CCC(NS(C)(=O)=O)CC3)c1-c1ccc(Cl)cc1` (stereo not drawn) stands 90 nM; under `COc1cccc(C(=O)Nc2ccc3c(c2)CC(NS(=O)(=O)c2ccccc2)C3)c1-c1ccc(Cl)cc1` (stereo not drawn), 110 nM.
Consider `Cc1cccc(C(=O)Nc2ccc3c(c2)CC(CNS(=O)(=O)c2cccs2)C3)c1-c1ccc(C(F)(F)F)cc1` (stereo not drawn), for which, in test [1], the IC50 was 14 nM.
In [1], `Cc1cccc(C(=O)Nc2ccc3c(c2)C[C@H](NS(C)(=O)=O)C3)c1-c1ccc(C(F)(F)F)cc1` returned an IC50 of 34 nM. Further, the NS entry in [2] and in test [7] was “no significant change” each time. Further, the Reduction stood at 74% in test [3], 68% in [4], 27% in test [5] and 42% in [6].
For `COC(=O)N[C@H]1Cc2ccc(NC(=O)c3cc(C(F)(F)F)ccc3-c3ccc(C(F)(F)F)cc3)cc2C1`, in test [1], half-maximal inhibition (IC50) was put at 410 nM.
For the compound `Cc1cc(C)c(-c2ccc(C(F)(F)F)cc2)c(C(=O)Nc2ccc3c(c2)C[C@@H](NS(=O)(=O)c2cccs2)C3)c1`, in test [1], the IC50 amounted to 180 nM. Further, the NS result in [2] and in test [7] was “no significant change” each time. Also, the Reduction worked out at 79% in test [3], 68% in test [4], 33% in [5] and 46% in [6].
Consider `COC(=O)NC1CCc2ccc(NC(=O)c3cccc(C)c3-c3ccc(Cl)cc3)cc2CC1` (stereo not drawn), for which the IC50 in test [1] turned out to be 80 nM.
The same measure, in the same setting: under `COC(=O)NCC1Cc2ccc(NC(=O)c3cc(C)cc(C)c3-c3ccc(C(F)(F)F)cc3)cc2C1` (stereo not drawn) stands 40 nM; under `Cc1cccc(C(=O)Nc2ccc3c(c2)CCC(NS(=O)(=O)c2cccs2)CC3)c1-c1ccc(C(F)(F)F)cc1` (stereo not drawn), 140 nM; under `COC(=O)N[C@H]1Cc2ccc(NC(=O)c3cccc(C(F)(F)F)c3-c3ccc(C(F)(F)F)cc3)cc2C1`, 50 nM.
Still for that read-out and setting: under `Cc1cccc(C(=O)Nc2ccc3c(c2)CC(NS(=O)(=O)c2ccccc2)C3)c1-c1ccc(F)cc1` (stereo not drawn) stands 240 nM.
`O=C(Nc1ccc2c(c1)CC(NS(=O)(=O)c1ccccc1)C2)c1ccccc1-c1ccc(C(F)(F)F)cc1` (stereo not drawn): in test [1], the IC50 stood at 105 nM. Besides, the NS result in [2], in [10] and in test [7] was “no significant change” throughout. For the same compound, the Reduction in test [3] was 57%; in [4] it was 30%; in test [5], 21%.
In test [1], `Cc1cccc(C(=O)Nc2ccc3c(c2)CC(NS(C)(=O)=O)C3)c1-c1ccc(Cl)cc1` (stereo not drawn) returned an IC50 of 100 nM.
Same read-out and setting: under `O=C(NC1Cc2ccc(NC(=O)c3ccccc3-c3ccc(C(F)(F)F)cc3)cc2C1)c1ccccc1` (stereo not drawn) stands above 1000 nM; under `COC(=O)NC1Cc2ccc(NC(=O)c3cc(C)cc(C)c3-c3ccc(Cl)cc3)cc2C1` (stereo not drawn), 120 nM; under `O=C(Nc1ccc2c(c1)CC(NS(=O)(=O)c1ccccc1)C2)c1ccccc1-c1ccccc1` (stereo not drawn), 710 nM.
Same read-out and setting: next, `COc1cccc(C(=O)Nc2ccc3c(c2)CC(NS(C)(=O)=O)C3)c1-c1ccc(Cl)cc1` (stereo not drawn): 70 nM; `Cc1cccc(C(=O)Nc2ccc3c(c2)CC(NS(=O)(=O)c2cccs2)C3)c1-c1ccc(Cl)cc1` (stereo not drawn): 120 nM; `CS(=O)(=O)NC1Cc2ccc(NC(=O)c3ccccc3-c3ccc(C(F)(F)F)cc3)cc2C1` (stereo not drawn): 120 nM.
`COC(=O)N1CCN([C@@H]2Cc3ccc(NC(=O)c4cccc(C)c4-c4ccc(C(F)(F)F)cc4)cc3C2)CC1`: in test [1], the midpoint of inhibition, the IC50, lay at 1000 nM. Further, the NS entry in test [2], in [7] and in test [11] was “no significant change” throughout. Moreover, the Reduction in test [3] came out at 58%; in test [5], 23%; in test [6] it was 20%.
In turn, `COC(=O)NC1CCc2ccc(NC(=O)c3cccc(C)c3-c3ccc(C(F)(F)F)cc3)cc2CC1` (stereo not drawn) displayed an IC50 in test [1] of 20 nM. The NS entry in test [2], in test [7] and in test [11] was “no significant change” in each case. Also, the Reduction in test [3] was found to be 39%; in test [5], 20%; in test [6], 20%.
